High-throughput results: PubChem, several laboratories
Only some compounds are listed: those with a hit (about 1.9% of all), similar ones and a draw of the others.
Rce1 inh = blocks yeast Ras-converting enzyme. yeast membranes, quenched prenylated peptide cleavage fluorescence. calls only. 290,000 tested, 0.27% active. AID 2563;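 active means fall in fluorescence gain of 50% or more versus controls, with final raw signal at or below 3038400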;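 further: plate controls were neutral control wells for no effect and wells lacking membranes for full effect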
Target sequence (Q03530 whole entry, looked up): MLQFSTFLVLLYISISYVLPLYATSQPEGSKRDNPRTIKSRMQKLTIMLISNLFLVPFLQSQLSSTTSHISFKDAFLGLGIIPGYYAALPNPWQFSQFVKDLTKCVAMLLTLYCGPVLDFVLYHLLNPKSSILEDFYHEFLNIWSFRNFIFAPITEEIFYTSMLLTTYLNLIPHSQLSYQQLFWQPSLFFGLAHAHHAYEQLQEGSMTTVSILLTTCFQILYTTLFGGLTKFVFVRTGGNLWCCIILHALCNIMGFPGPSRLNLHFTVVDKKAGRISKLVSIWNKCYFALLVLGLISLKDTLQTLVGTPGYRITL
proKLK7 act = proKLK7 (human) activation, primary screen | activation, % at 7 µM | P49862 | 370,000 tested, 0.9% active | AID 652039 | purified proKLK7, EDANS-DABCYL substrate fluorescence; 100% is mature enzyme control, 0% vehicle;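 active means activation above the mean of all tested compounds plus 3 SD, computed per campaign excluding outliers beyond control limits, cut at about 13% in these data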
Target sequence (P49862 whole entry, looked up): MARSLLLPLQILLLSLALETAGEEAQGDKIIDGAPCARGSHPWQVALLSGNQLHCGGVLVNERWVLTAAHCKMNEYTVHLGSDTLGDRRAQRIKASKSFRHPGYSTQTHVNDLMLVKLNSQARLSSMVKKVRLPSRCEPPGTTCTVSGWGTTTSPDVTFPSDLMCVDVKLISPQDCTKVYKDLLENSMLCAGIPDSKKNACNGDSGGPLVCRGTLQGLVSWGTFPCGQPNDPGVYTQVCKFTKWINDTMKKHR
T cell HTS = T cell immune modulators affecting CD8 T cell-vesicle binding. 2C CD8+ T cell-vesicle binding, flow cytometry; active compounds read low. response (vesicle binding), % at 7 µM. 330,000 tested, 0.068% active;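 active means response, share of CD8 T cells binding vesicles, and their 90th percentile fluorescence all below set limits, cut at about 80% in these data, passing the limit was not always enough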;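 further: values below 100% mean blocked vesicle binding to the CD8+ T cells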
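material = purified 2C TCR transgenic mouse naive CD8+ T cells | controls = Unloaded micro-vesicles (low), QL9 vesicles with 0.7% DMSO (high) | detection = cytometric PE anti-B7-1 and Alexa647 anti-CD8 signals after 1% paraformaldehyde fixation | incubation = binding step 1.5 h, 37 °C, antibody labelling 20 min, ice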
CR mimetic SO = yeast age-related superoxide inhibition as caloric restriction mimetic; S. cerevisiae aged cells, superoxide DHE fluorescence; active compounds read low; superoxide response (% of plate mean), % at 10 µM; 330,000 tested, 0.18% active;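 active means superoxide response under a set limit, about three screen SD below normal, cut at about 65% in these data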;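 further: yeast aged for seven days with compound at 30 °C before DHE staining; 100% = average MFI of all compound-treated wells on the plate with controls excluded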
V-ATPase pH = yeast V-ATPase proton transport regulation by pHLuorin | response, % at 10 µM | 350,000 tested, 0.37% active | AID 504577 | S. cerevisiae, pHLuorin cytosolic pH fluorescence; in the data active means response mostly above about 7.3%, no sharp cut-off; inactive means mostly below about 5.4%; further: actives read high
MIN6 prolif = induces beta-cell replication in MIN6 cells; AID 2380; proliferation, % at 10 µM; 330,000 tested, 0.29% active; MIN6 cells proliferation, ATPlite luminescence, 48 h; cells starved in 0.2% serum; 100% = growth in 10% serum;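 active means compounds whose signal lies at least 3.5 SD above the mean of all wells on their plate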;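 further: 0% = DMSO-treated cells in low-serum medium and 100% = 10% serum control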
Superoxide pick = confirmation of caloric restriction mimetics inhibiting yeast age-related superoxide | shares compounds with CR mimetic SO | S. cerevisiae aging, superoxide DHE fluorescence; active compounds read low | superoxide response (% of plate), % at 10 µM | 850 tested, 1% active;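 active means superoxide signal below 65% of the plate average of sample wells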;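 further: cells aged with compound for 7 days at 30 degrees C before staining; 100% equals mean DHE fluorescence of all compound wells on the plate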
DHE counter = DHE fluorescence interference, counter-screen artifact | 850 tested, under 10 active | S. cerevisiae BY4741, flow cytometry; active compounds read low | fluorescence response, % at 10 µM | shares compounds with CR mimetic SO;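 active means fluorescence response below 15%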;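 further: percent of the mean fluorescence averaged over all compound wells on the plate; lower means stronger quenching of DHE signal or ROS scavenging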
The depositor's hits bear a star; i = inactive; nt = no result given.

SMILES | Rce1 inh | proKLK7 act | T cell HTS | CR mimetic SO | V-ATPase pH | MIN6 prolif | Superoxide pick | DHE counter
COc1ccc2nc3ccccc3nc2c1NC(=O)c1ccccc1Cl | i | -0.5 | 193.3 | 52.6* | -0.5 | 1.2 | 79.6 | 92.7
CCCn1c(=O)c(C(=O)NCc2ccc(OC)c(OC)c2)c(O)c2ccccc21 | i | 0.1 | 237.8 | 62.7* | -5.5 | -3.8 | 108.7 | 108.4
Cc1ccccc1-c1nc(CS(=O)(=O)CC(=O)NCCCN2CCOCC2)c(C)o1 | i | 0.6 | 247.5 | 103.1 | -1.1 | -1.2 | nt | nt
CC[C@]12c3[nH]c4ccccc4c3CCN1C(=O)C(CC(=O)NCCN1CCOCC1)C[C@@H]2C(=O)N1CCN(C(=O)c2ccco2)CC1 (some centres not stated) | nt | 0.8 | 745.9 | 88.7 | 2.5 | 1.0 | nt | nt
COc1nc(N(C)C)nc(N(C#N)CCOC(C)=O)n1 | i | 0.1 | 191.1 | 64.1* | -7.7 | -2.6 | 113.1 | 103.6
COc1ccccc1-c1nnc(NC(=O)c2ccc(S(=O)(=O)N3CCCC3)cc2)o1 | i | 0.1 | 0.0 | 101.0 | 2.7 | -3.7 | 116.1 | 105.6
CSc1ccc(-c2c(C#N)c(N)nc3c2CCCC3)cc1 | i | -0.7 | 360.4 | 64.2* | -2.0 | -0.1 | 100.9 | 103.8
CC(=O)OCC(=O)Nc1ccc(SC(F)F)cc1 | nt | 0.0 | 448.5 | 93.3 | -5.3 | -2.5 | nt | nt
COc1ccc(-c2nnc(NC(=O)c3ccc(S(=O)(=O)N(C)CC4CCCO4)cc3)o2)c(OC)c1 (configuration not stated) | i | -0.6 | 306.8 | 100.0 | -3.6 | -4.0 | 93.7 | 97.0
CNC(=O)c1ccc(Nc2nnc(-c3ccc(C)c(S(N)(=O)=O)c3)c3ccccc23)cc1 | i | 5.7 | 215.2 | 102.3 | -0.8 | 6.0 | 93.7 | 91.0
COC(=O)CN(c1ccc(C)cc1)S(=O)(=O)c1ccc(F)cc1 | i | -0.2 | 285.6 | 49.9* | -4.0 | -2.8 | 103.9 | 106.9
Cc1ccc(S(=O)(=O)N(C)CC(=O)OCC(=O)NCCN2C(=O)CSC2=O)cc1 | nt | 0.2 | 550.4 | 112.3 | 8.2 | -1.0 | nt | nt
CC1(C(=O)Nc2ccccc2)CCN1C(=O)CCc1ccc(Cl)cc1Cl (configuration not stated) | nt | 0.4 | nt | nt | nt | nt | nt | nt
COc1ccc2nc(N3CCCCC3)c(C#N)cc2c1 | i | -1.9 | 188.2 | 105.8 | -2.0 | -1.1 | nt | nt
CCCS(=O)(=O)NC(=O)C1(C)CCCN(C(=O)c2ccc(F)c(Cl)c2)C1 (configuration not stated) | nt | -0.1 | nt | nt | nt | nt | nt | nt
COc1ccc(S(=O)(=O)N2CCN(Cc3cccc(Cl)c3)CC2)cc1 | i | 0.4 | 517.9 | 97.3 | 8.1 | 0.1 | nt | nt
Cc1cc(NC(=O)CNCC(c2ccccc2)N(C)C)c([N+](=O)[O-])cc1C (configuration not stated) | i | 0.1 | 77.7 | 42.9* | -1.9 | -1.2 | 91.1 | 94.1
COCCN(C(=O)c1ccc(-c2ccc(Cl)cc2)o1)c1c(N)n(CC(C)C)c(=O)[nH]c1=O | nt | -0.8 | 588.3 | 88.1 | -2.9 | -3.1 | nt | nt
OC(COCC(F)(F)C(F)(F)C(F)(F)C(F)F)Cn1c2ccccc2c2ccccc21 (configuration not stated) | i | -1.8 | 198.2 | 138.6 | -0.4 | 0.0 | 99.5 | 105.4
CCCn1c(=O)c(C(=O)NNC(=O)c2ccc(Cl)cc2Cl)c(O)c2ccccc21 | i | -0.2 | 152.4 | 59.6* | -2.3 | -5.6 | 106.5 | 105.1
CSc1nc(-c2ccco2)nn1C(=O)c1ccccc1 | i | -0.3 | 147.3 | 98.7 | -1.5 | -1.5 | nt | nt
COc1ccccc1/C=C/c1nc(C#N)c(N(C)C)o1 | i | -9.1 | 247.3 | 95.9 | 1.4 | -3.2 | nt | nt
CCOc1ccc(OCCCC(=O)NC2=NCCS2)cc1 | i | 0.1 | 470.8 | 96.9 | 4.6 | 2.3 | nt | nt
COc1ccc(CNS(=O)(=O)CCNC(=O)c2cccc(OC)c2)cc1 | i | -0.7 | 657.7 | 106.7 | 3.9 | -1.8 | nt | nt
CC(C)(C)OC(=O)N1CCCC(C(=O)Nc2ccc(C(=O)N3CCCC3)cc2)C1 (configuration not stated) | nt | 0.2 | 516.5 | 103.4 | 0.3 | -2.6 | nt | nt
SMILES | Rce1 inh | proKLK7 act | T cell HTS | CR mimetic SO | V-ATPase pH | MIN6 prolif | Superoxide pick | DHE counter
O=C1NC[C@@H](CCCCN2CCN(CCC3CCCCC3)C(=O)C2=O)N(CC2CCCCC2)C1=O | nt | -0.3 | nt | nt | nt | nt | nt | nt
O=C(CN1CCN(c2ccccn2)CC1)Nc1cccc(Cl)c1Cl | i | 0.5 | 677.9 | 86.5 | -2.3 | 1.1 | 110.7 | 108.6
O=C(OCC#CCSc1nnc(-c2cccc3ccccc23)o1)c1cc2ccccc2o1 | nt | 0.0 | 165.7 | 117.6 | -0.2 | -2.5 | nt | nt
CCOc1ccc(N/N=C(/C#N)C(N)=O)cc1 | i | 0.1 | 373.5 | 45.6* | 5.4 | -0.3 | 84.1 | 116.1
S=c1[nH]nc(-c2cc(-c3ccccc3)n[nH]2)n1N=Cc1cccc(Oc2ccccc2)c1 | nt | -0.1 | nt | nt | nt | nt | nt | nt
C(=C\c1ccccc1)/CSc1nnc(COc2ccccc2)n1Cc1ccco1 | nt | -0.1 | nt | nt | nt | nt | nt | nt
CCc1c(-c2cccc(Br)c2)ncn1CCc1ccccc1OC | nt | 0.7 | nt | nt | nt | nt | nt | nt
O=C(CC(Cc1ccccc1)C(=O)O)Nc1ccccc1 (configuration not stated) | i | 0.3 | 72.1 | 50.0* | -3.7 | -2.8 | 94.4 | 91.5
CCN(CC)C(=O)CN(C#N)c1nc(OC)nc(N(C)C)n1 | i | -0.8 | 360.3 | 103.6 | -0.3 | 1.0 | nt | nt
COc1ccc(C)cc1N(C(=O)c1cccc(F)c1)c1nc2ccccc2s1 | nt | 10.3 | i | 48.5* | 3.7 | -2.3 | 96.5 | 107.8
COc1ccc(C(=O)Nc2ccnn2C2CCN(CCC(C)c3ccc(C)o3)CC2)cc1 (configuration not stated) | i | 0.2 | 193.1 | 87.1 | 3.7 | -3.0 | nt | nt
COc1ccc(S(=O)(=O)NC(N)=NCCc2ccc(OC)c(OC)c2)cc1C | i | -0.3 | 399.4 | 63.9* | -0.1 | 2.1 | 100.3 | 90.3
O=C(CCNC(=O)c1ccc(Br)cc1)OCc1ccccc1Cl | i | 0.5 | 445.0 | 63.1* | 4.3 | 0.7 | 114.7 | 114.9
COc1ccc(-c2cn3cccnc3n2)cc1NC(=O)c1ccc(Br)o1 | i | -12.0 | 224.0 | 100.8 | -0.9 | -2.0 | nt | nt
Cc1ccc2cc(NC(=O)Cc3ccccc3)ccc2n1 | i | 1.8 | 575.4 | 63.1* | 3.4 | -2.1 | 104.1 | 103.7
COc1ccc(OCCNC(=O)c2ccccc2Cl)cc1 | i | 0.1 | 187.0 | 64.2* | 2.3 | -4.0 | 95.9 | 93.5
CCCNC(=O)c1ccc2c(=O)c(O)c(-c3ccc(Cl)c([N+](=O)[O-])c3)[nH]c2c1 | i | 1.1 | 763.4 | 63.6* | -2.5 | -5.6 | 79.9 | 95.9
O=C1C=C(CCc2ccccc2)CCC1 | nt | -0.5 | nt | nt | 1.6 | nt | nt | nt
N#CCCSc1ccccc1NC(=O)c1cc(=O)c2ccccc2o1 | i | 0.2 | 203.4 | 103.6 | -3.5 | 1.0 | nt | nt
